HIF act: HIF pathway transcriptional activation; activation, % at 7.5 µM (by protocol); AID 1910; U2OS HRE-luciferase reporter, luminescence; normalized: DMSO 0%, desferrioxamine 100%; hit rate 0.32% among 300,000;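 active = mean activation of at least 10% of the iron chelator positive control signal, with at least half of replicates also reaching 10%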
JMJD2C inh: inhibitors of human GASC-1 (JMJD2C) demethylase | Q9H3R0 | inhibition, % at 2.35 µM | hit rate 0.069% among 330,000 | GST-JMJD2C(1-420) H3K9me3 demethylation, DELFIA europium | AID 2099;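 active = more than half of a compound's replicate wells show inhibition beyond 50%, single wells judged on their own value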;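 note: signal counts dimethyl H3K9 product captured on neutravidin plate; 0% = median of DMSO wells and 100% = 0.3 times that DMSO median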
Target sequence (Q9H3R0 1-420 limits assumed): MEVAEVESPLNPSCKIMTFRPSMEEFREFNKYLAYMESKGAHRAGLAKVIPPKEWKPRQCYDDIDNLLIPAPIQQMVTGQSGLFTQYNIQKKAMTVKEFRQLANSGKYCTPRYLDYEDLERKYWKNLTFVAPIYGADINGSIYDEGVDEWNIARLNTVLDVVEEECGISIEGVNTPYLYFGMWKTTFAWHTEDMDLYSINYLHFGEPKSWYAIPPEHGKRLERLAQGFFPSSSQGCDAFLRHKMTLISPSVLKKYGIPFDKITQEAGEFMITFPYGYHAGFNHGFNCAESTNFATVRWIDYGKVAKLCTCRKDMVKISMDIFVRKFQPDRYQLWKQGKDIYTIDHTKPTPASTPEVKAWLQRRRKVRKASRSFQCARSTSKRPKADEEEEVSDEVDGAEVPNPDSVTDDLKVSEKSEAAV
T cell HTS: T cell immune modulators affecting CD8 T cell-vesicle binding. response (vesicle binding), % at 7 µM. 2C CD8+ T cell-vesicle binding, flow cytometry; hits give low values. AID 2052. hit rate 0.068% among 330,000;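 active = response, share of CD8 T cells binding vesicles, and their 90th percentile fluorescence all below set limits, cut at about 80% in these data, passing the limit was not always enough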;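 note: values below 100% mean blocked vesicle binding to the CD8+ T cells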
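Benchmarks: naked versus QL9-loaded vesicles / Assay system: purified 2C TCR transgenic mouse naive CD8+ T cells / Technique: high-throughput flow cytometry with anti-B7-1 and anti-CD8 staining / Timing: Cell–vesicle co-incubation 1.5 h at 37 °C, staining 20 min on ice / Read-out: percent CD8+ FL2 mean versus row control / Probe or stimulus: QL9-loaded Drosophila micro-vesicles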
SUMO Mot1 rescue: inhibitors of SUMOylation pathway: yeast Mot1-301 growth rescue; S. cerevisiae Mot1-301 growth rescue, ATP luminescence, 38.5C; percent above DMSO median, 100 means doubled; growth rescue, % at 18.8 µM; hit rate 1% among 320,000;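 active = every valid replicate shows activation above 250% relative to neutral control wells; inactive = the rest, any valid replicate at or below 250%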;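 note: OY570 slx delta 5 strain wells were the positive control but not used for scaling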
* hit, by the source's call; i = inactive; ? = inconclusive; / = no result given. Hits are enriched below; roughly 1.4% of the tested compounds scored in any of these assays.

SMILES	HIF act	JMJD2C inh	T cell HTS	SUMO Mot1 rescue
COc1ccc2c(c1)C(=O)N1[C@H]3c4cc(C)ccc4OC[C@@H]3[C@H](c3ccccc3)[C@]1(C)C(=O)N2	/	-3	/	37
CC(C)C1CC(C(=O)Nc2ccccc2)C(=O)O1 (centres undefined)	0	1	458	310
Cc1ccn2c(Nc3ccccc3C)c(-c3ccccn3)nc2c1	12*	-26	227	-5
Clc1ccc(NCc2ccsc2)cc1	-7	6	150	408*
COc1ccc(NC(=O)/C(C#N)=C\c2ccc(Br)o2)cc1	3	9	182	7
O=C(CSc1nc(N2CCOCC2)nc(N2CCOCC2)n1)Nc1ccccc1F	0	-23	313	-5
COCC1CCN(C(=O)c2cc(COc3ccc(-n4cncn4)cc3)on2)C1 (centres undefined)	1	-2	207	3
O=C(CCOc1ccccc1)NNC(=O)c1ccccc1	/	-3	387	-6
Cc1cccc[n+]1CC(=O)Nc1ccccc1	0	-13	357	-20
CCn1c2nc(SCCN3CCOCC3)nnc2c2cc(C)cc(C)c21	0	-1	81	7
COc1ccccc1N1CCN(S(=O)(=O)CCNC(=O)C2CC(=O)N(c3ccccc3)C2)CC1 (centres undefined)	0	-4	353	11
CCOc1ccccc1CN1CCN(Cc2csc(C(C)=O)c2)CC1CCO (centres undefined)	0	-32	185	273
Cc1ccc2c(c1)[C@H]1[C@H](CO2)[C@H](c2ccccc2)[C@]2(C)C(=O)Nc3ccccc3C(=O)N12	/	/	409	341*
COc1ccc(CCN2C(=O)CSC2=Nc2ccc(C(C)C)cc2)cc1OC	3	-5	97	-16
CC1=CC(=O)C=C(C)C1=NOS(=O)(=O)c1ccccc1	-3	3	/	/
CN1C(C(=O)NCc2cccc(Br)c2)CC2Cn3c(nc4cc(Cl)c(Cl)cc43)C21 (centres undefined)	-1	17	212	295
O=C(Cc1ccccc1)NC1CCN(Cc2ccccc2)CC1	0	1	147	164
O=C(N/N=C/c1cc(Cl)ccc1O)c1ccncc1	26*	2	322	6
COc1ccc(NC(=O)CN(C)C(=O)c2c(-c3c(F)cccc3Cl)noc2C)cc1	1	5	238	688*
O=C(O)C1CCCN1c1ncccc1[N+](=O)[O-] (centres undefined)	-1	-3	171	-7
CCCCN(C)C(=O)CCC(=O)Nc1ccc2nc(N3CCOCC3)cc(C)c2c1	1	6	284	-2
Cc1ccccc1S(=O)(=O)N1[C@@H](c2ccc(Cl)cc2)C(C(=O)O)=CC[C@H]1c1ccc(Cl)cc1	/	1	325	112
COc1ccc(OC)c(NC(=O)CCN2CCCCC2)c1	1	1	76*	-2
COC(=O)C1=C(C)N(Cc2ccc(OC)cc2)C(=O)C1	223*	-7	129	49
COc1ccc(C(=O)CSc2nnc(-c3ccc(C)cc3)o2)cc1	0	-9	231	393
SMILES	HIF act	JMJD2C inh	T cell HTS	SUMO Mot1 rescue
CC(=O)Nc1ccc(NC(=O)Cc2sc(-c3cccnc3)nc2-c2ccc(C)cc2)cc1	0	-1	237	-6
O=C(c1ccc(OC2CCN(CCc3ccccc3)CC2)cc1)N1CCCC(CCCO)C1 (centres undefined)	44*	3	371	5
O=C(NCc1ccccc1Cl)C1CCN(C(=O)c2ccco2)CC1	0	58*	392	15
Cc1cc(C(=O)N2CCN(c3cc(Cl)ccc3C)CC2)on1	0	14	371	4
CCN(CC)CCOc1ccc2c(c1)C(=NO)c1cc(OCCN(CC)CC)ccc1-2	62*	-3	686	7
C#CCOCCOCCOCCNc1nc(N2CCN(C(=O)[C@H](CC(N)=O)n3cc(C(N)[C@@H](C)CC)nn3)CC2)nc(N2CCN(C(=O)[C@H](CCC(=O)O)n3cc([C@@H](N)CCCCN)nn3)CC2)n1 (some centres undefined)	/	8	211	11
CCOC(=O)c1cc(COc2cc(Cl)cc(Cl)c2)on1	0	3	348	3
Fc1cccc(NCCc2c[nH]c3ccccc23)n1	1	0	244	29
O=C(Nc1cc(S(=O)(=O)N2CCCCC2)ccc1N1CCOCC1)c1ccc(C(F)(F)F)cc1	/	6	324	-1
Cc1nc2ccc(S(=O)(=O)NC(C(=O)NCc3ccco3)C(C)C)cc2s1 (centres undefined)	/	-7	342	357*
COC(=O)c1ccc(NC(=O)C2CCN(C(=O)c3cc(OC)c(OC)c(OC)c3)CC2)cc1	0	-9	373	336*
Cn1c(COc2ccccc2O)[n+](C)c2ccccc21	0	-12	146	-6
Nc1cc(=O)[nH]c(SCC(=O)NNC(=O)c2ccccc2)n1	0	?	302	76
Cc1cccc(C)c1NC(=O)CS(=O)CC(=O)NCC1OCCc2ccccc21 (centres undefined)	0	3	356	/
CCC1CCCCN1Cc1c(O)ccc2c(=O)c(-c3ccccc3OC)coc12 (centres undefined)	45*	-5	602	2
CCCOc1cccc(C2C(C(=O)c3ccco3)=C(O)C(=O)N2CCCn2ccnc2)c1 (centres undefined)	39*	-5	576	-5
COc1ccc(C(=O)N/N=C(\c2ccccc2)c2ccccn2)cc1	49*	-8	536	4
CCOC(=O)N1CCN(C(=O)c2ccc(CS(=O)c3ccccc3)o2)CC1 (centres undefined)	-1	28	998	-5
CCn1c(=O)cc(OCC(=O)N2CCN(C(=O)c3ccco3)CC2)c2ccccc21	0	3	703	707*
CSc1ccc(CN2CCC(Oc3ccc(C(=O)N4CCCC4)cc3)CC2)cc1	0	-7	315	277*
CCn1c(SCC(=O)Nc2nc3ccccc3s2)nnc1-c1ccc(OC)cc1	0	0	184	343*
CNC(=O)c1cc(C(=O)c2ccc(F)cc2C(F)(F)F)c[nH]1	-1	-8	0.0*	-4
CCCCCC(=O)NNC(=S)NC(=O)c1cccc([N+](=O)[O-])c1	62*	9	311	-22
Cc1c(Cl)cccc1NC(=O)C1=COCCO1	1	-7	382	29
O=c1oc2ccccc2c2nccnc12	0	-6	266	324*
O=S(=O)(c1cccs1)N1CCN(c2ccc(O)cc2)CC1	0	2	452	6
CN(CC(=O)Nc1ccc(F)c(F)c1F)C(=O)/C=C/c1ccc(Cl)cc1	225*	13	216	8

Screening data (PubChem BioAssay)
